PubChem BioAssay AID489031 (Sanford-Burnham Center for Chemical Genomics, 2010)
The whole screen tested about 330,000 compounds, of which about 1,000 (0.3%) were called active.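 How the source made its calls: active means activity change at or below -40% at 20 µM; inactive means the rest.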 The full list was thinned out, with actives kept by preference.

target: Apoptotic protease-activating factor 1 (Homo sapiens) (UniProt O14727); assay: activators of human Apaf-1 apoptosome, primary screen, biochemical, DEVD-Rh110 fluorescence, uHTS (AID 489031); details: Apaf-1 apoptosome caspase-3 activation, at 20 µM, hits give low values
Sequence (O14727 whole entry, looked up): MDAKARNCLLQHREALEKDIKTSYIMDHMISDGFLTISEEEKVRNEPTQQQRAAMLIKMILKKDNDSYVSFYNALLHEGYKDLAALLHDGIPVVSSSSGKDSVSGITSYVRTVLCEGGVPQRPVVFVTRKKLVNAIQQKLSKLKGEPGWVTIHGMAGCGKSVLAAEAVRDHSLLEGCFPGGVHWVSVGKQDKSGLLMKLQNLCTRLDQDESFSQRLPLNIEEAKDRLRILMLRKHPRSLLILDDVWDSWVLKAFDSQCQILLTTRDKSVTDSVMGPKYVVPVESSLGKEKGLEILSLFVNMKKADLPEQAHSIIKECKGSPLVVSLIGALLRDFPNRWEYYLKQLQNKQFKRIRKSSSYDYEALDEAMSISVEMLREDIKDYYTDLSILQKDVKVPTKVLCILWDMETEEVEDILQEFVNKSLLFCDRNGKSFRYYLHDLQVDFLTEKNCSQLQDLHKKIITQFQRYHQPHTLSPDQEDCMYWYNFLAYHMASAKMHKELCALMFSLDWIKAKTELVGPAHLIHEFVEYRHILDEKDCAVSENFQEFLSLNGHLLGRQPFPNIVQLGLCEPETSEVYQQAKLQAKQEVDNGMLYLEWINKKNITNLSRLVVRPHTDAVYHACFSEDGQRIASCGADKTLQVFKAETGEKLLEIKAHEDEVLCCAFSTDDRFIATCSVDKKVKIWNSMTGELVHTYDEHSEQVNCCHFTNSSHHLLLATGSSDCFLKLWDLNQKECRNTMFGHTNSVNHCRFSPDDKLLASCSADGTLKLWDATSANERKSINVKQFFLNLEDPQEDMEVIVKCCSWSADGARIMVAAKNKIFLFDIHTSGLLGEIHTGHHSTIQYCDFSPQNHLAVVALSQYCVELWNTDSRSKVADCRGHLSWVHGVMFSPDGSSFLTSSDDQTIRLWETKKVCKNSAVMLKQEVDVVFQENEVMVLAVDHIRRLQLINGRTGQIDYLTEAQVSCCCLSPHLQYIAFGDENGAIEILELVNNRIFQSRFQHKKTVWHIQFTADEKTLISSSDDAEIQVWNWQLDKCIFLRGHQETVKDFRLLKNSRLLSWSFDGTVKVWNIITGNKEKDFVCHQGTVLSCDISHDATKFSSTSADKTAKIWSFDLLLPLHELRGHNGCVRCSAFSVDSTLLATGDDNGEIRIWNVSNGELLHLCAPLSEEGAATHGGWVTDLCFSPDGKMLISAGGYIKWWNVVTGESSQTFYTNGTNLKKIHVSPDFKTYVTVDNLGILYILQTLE
Procedure, shortened: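 Material: reconstituted apoptosome of Apaf-1, cytochrome c, caspase-9, procaspase-3; times: 30 min preincubation, 50 min reaction, room temperature; measured by: fluorescence, 540 nm emission, 480 nm excitation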

| Structure (SMILES) | activity change, negative = activation |
| --- | --- |
| O=S(=O)(Nc1ccc(O)c2ccccc12)c1ccc(OC(F)(F)F)cc1 | 60.9% (inactive) |
| COc1cccc(-c2sc3ccc(OC)cc3c2-c2ccc(OCCN3CCCCC3)cc2)c1 | 61.8% (inactive) |
| COC(=O)[C@H]1[C@H]2C[C@H]3c4[nH]c5ccccc5c4CCN3C[C@@H]2CC[C@@H]1O | 13.4% (inactive) |
| Oc1ccc(N=Cc2c(O)ccc3ccccc23)cc1 | 87.2% (inactive) |
| COc1cc(C2C(C#N)=C(N)Oc3n[nH]c(-c4ccccn4)c32)cc(OC)c1OC (stereo not drawn) | -84.8% (active) |
| c1ccc2c(CCN3CCNC[C@H]3Cc3cccc4ccccc34)cccc2c1 | 67% (inactive) |
| Cc1ccc(C(=O)N/N=C\c2cc(Br)c(Br)o2)cn1 | 75.4% (inactive) |
| COC1=C(N2CCOCC2)C(=O)c2ccccc2C1=O | 65.8% (inactive) |
| COc1ccc(S(=O)(=O)/N=C2\C=C(NS(=O)(=O)c3ccccc3)C(=O)c3ccccc32)cc1 | 79.2% (inactive) |
| C#CCOCCOCCOCCNc1nc(N2CCN(C(=O)CCCCCCCCCCNC(=O)Cn3cc(CCCCCN)nn3)CC2)nc(N2CCN(C(=O)CCCCCCCCCCNC(=O)[C@H](CO)n3cc(CCCSC)nn3)CC2)n1 | 60.7% (inactive) |
| c1ccc(CSc2nnc(-c3ccco3)c(-c3ccco3)n2)cc1 | 49.6% (inactive) |
| C=CC1=C(C(=O)O)N2C(=O)[C@@H](NC(=O)/C(=N/OCC(=O)O)c3csc(N)n3)[C@H]2SC1 | -112% (active) |
| Cc1ccc(S(=O)(=O)c2c(N)n(C)c3nc4ccccc4nc23)cc1 | -405% (active) |
| CCN1C[C@@H]2[C@@H]3C(=O)N(Cc4ccccc4)C(=O)[C@@H]3[C@](Cc3ccccc3)(C(=O)OC)N2C1=NC1CCCCC1 | 41.2% (inactive) |
| COc1cccc(C(=O)Nc2ccc(N3CCCC3)cc2)c1 | -89.7% (active) |
| CC(=O)N=c1ncn(CC(COC(C)=O)OC(C)=O)c2nc[nH]c12 (stereo not drawn) | 74.2% (inactive) |
| COc1ccc2sc(-c3ccccc3OC)c(-c3ccc(OCCN4CCCC4)cc3)c2c1 | 73.4% (inactive) |
| OC(CNCC1CCCO1)Cn1c2ccc(Br)cc2c2cc(Br)ccc21 (stereo not drawn) | 43.4% (inactive) |
| O=C(Nc1cccc(-c2nc3ccccc3[nH]2)c1)c1ccc(C(=O)Nc2cccc(-c3nc4ccccc4[nH]3)c2)cc1 | -44% (active) |
| O=C(Cc1cc(=O)[nH][nH]1)N/N=C/c1ccccc1[N+](=O)[O-] | 40.8% (inactive) |

| Structure (SMILES) | activity change, negative = activation |
| --- | --- |
| CC(C)CC[n+]1ccn(C2=C([O-])c3ccccc3C(=O)/C2=N\S(=O)(=O)c2ccccc2)c1 | 55.3% (inactive) |
| COC(=O)C(C)N(C#N)c1nc(C)nc(C)n1 (stereo not drawn) | -363% (active) |
| O=C(CSc1nc2ccccc2c(=O)[nH]1)Nc1nc(-c2ccc(Br)cc2)cs1 | -74% (active) |
| Cc1ccc(S(=O)(=O)N2CCOCC2)cc1C(=O)NC(=S)N(Cc1ccccc1)C(C)C | -57.7% (active) |
| COc1ccc(C2CC(c3ccccc3)Nc3ncnn32)cc1 (stereo not drawn) | -445% (active) |
| Cc1cc(N2CCCC2)ccc1NC(=O)COc1ccc(Cl)cc1 | 62.2% (inactive) |
| C(=N/Nc1cc(N2CCOCC2)nc(N2CCOCC2)n1)/c1ccccc1 | 76.5% (inactive) |
| O=C(CCNS(=O)(=O)c1ccccc1)NCCSc1ccc(Br)cc1 | 58.6% (inactive) |
| COCC(C)OC(=O)c1c(N)n(CCCN2CCOCC2)c2nc3ccccc3nc12 (stereo not drawn) | 50.9% (inactive) |
| COc1ccc(/C=C2/C(=O)N(c3ccccc3)N=C2C)c(OC)c1 | 80.1% (inactive) |
| CC(C)Cn1c(N)c(C(=O)NCc2cccs2)c2nc3ccccc3nc21 | 63.4% (inactive) |
| CCCCCCCCCCOC(=O)Cn1c(COc2cccc(OC)c2)[n+](C)c2ccccc21 | 65.3% (inactive) |
| Cc1ccc(S(=O)(=O)C(C#N)c2nc3ccccc3nc2N2CCCC2)cc1C (stereo not drawn) | 60% (inactive) |
| N#CC1(C#N)C(C(=O)C23CC4CC(CC(C4)C2)C3)C12CCOCC2 (stereo not drawn) | -214% (active) |
| CN(C)S(=O)(=O)c1ccc(C(=O)NCCN=C2NS(=O)(=O)c3ccccc32)cc1 | -486% (active) |
| CN1CCN(CCCNC(=O)c2ccc(/C=C3\Oc4ccccc4N(Cc4ccc(Cl)cc4)C3=O)cc2)CC1 | 56.6% (inactive) |
| COc1ccc(NC(=O)CN(Cc2ccccc2)S(C)(=O)=O)cc1OC | 40.8% (inactive) |
| CC(C)c1ccccc1OCC(O)CN(CC(O)COc1cccc2ccccc12)C(C)C (stereo not drawn) | 57.3% (inactive) |
| CCOCCc1c(O)nc(SCC(=O)NCc2ccco2)[nH]c1=O | -133% (active) |
| Cc1ccc(-c2ccc(/C=N/NC(=O)CN3CCOCC3)o2)cc1[N+](=O)[O-] | 73.9% (inactive) |

| Structure (SMILES) | activity change, negative = activation |
| --- | --- |
| CCOc1c(Br)cc(/C=C2\C(=O)N(CCC#N)N=C2C)cc1OC | 75.9% (inactive) |
| CCCCCCc1cc2cc(-c3nnc(-c4ccccc4)o3)c(=O)oc2cc1O | 67.8% (inactive) |
| O=C(CCCN1CCc2[nH]c3ccc(F)cc3c2C1)c1ccc(F)cc1 | 65% (inactive) |
| COc1ccc(OCCCC(=O)NCCc2ccccc2)cc1 | -144% (active) |
| CC1CC(=S)Nc2ccccc2N1Cc1ccccc1 (stereo not drawn) | 41.4% (inactive) |
| CCOc1ccc(N=C2NC(=O)S/C2=C\c2ccc(O)cc2)cc1 | -72% (active) |
| O=C1Nc2ccc([N+](=O)[O-])cc2C1=Nc1cccc(CO)c1 | 41.2% (inactive) |
| Cc1ccc2nc(N3CCN(C(=O)c4ccco4)CC3)sc2c1 | 41.9% (inactive) |
| Cc1[nH][nH]c(=O)c1C(c1ccc(-c2ccc(Cl)cc2)o1)c1c(C)[nH][nH]c1=O | 85.8% (inactive) |
| CN1CC(=O)N=C1N | 3.64% (inactive) |
| O=C(O)c1cc(Cl)c(Cl)cc1C(=O)Nc1cccc2ncccc12 | 80.4% (inactive) |
| COc1ccc(-c2nc3cc(C)ccn3c2NC2CCCCC2)cc1SC1CCCCC1 | 48.4% (inactive) |
| C=C(C)C(=O)Nc1cccc(C2=NOC3(C2)C[C@H](C(N)=O)N(C(=O)C(c2ccccc2)c2ccccc2)C3)c1 (stereo partly drawn) | -78.2% (active) |
| O=C(CCc1ccccc1)NNC(=O)c1ccc(Br)cc1 | -96.1% (active) |
| COc1ccc(C(CNC(=O)c2ccc(S(=O)(=O)Nc3ccccc3F)cc2)N(C)C)cc1 (stereo not drawn) | 56.5% (inactive) |
| Cc1cc(C)n(-c2nc(SCC(=O)N3CCCC3)c3c4c(sc3n2)CCCC4)n1 | 43.6% (inactive) |
| CCCCN(CCCC)CCC(O)c1cc2c(Cl)cc(Cl)cc2c2cc(C(F)(F)F)ccc12 (stereo not drawn) | 48.9% (inactive) |
| NC[C@H](Cc1ccccc1)NCCc1cc(C(F)(F)F)cc(C(F)(F)F)c1 | 60.8% (inactive) |
